Assay results from ChEMBL document CHEMBL3632609, “Hederagenin as a triterpene template for the development of new antitumor compounds” (Eur J Med Chem, 2015).
Activity calls are given as the source filed them. The calls are words filed in the database; no cut-off is given here.

Assays:
Format in all cases: functional, cell-based
[1] = Cytotoxicity against human 518A2 cells assessed as cell survival after 96 hrs by sulforhodamine B assay; conditions: 518A2, 96 h
Summary of the method: (§1)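 Cells in exponential growth were seeded at densities that avoided confluence and, after 24 h, exposed to serial compound dilutions (0-30 μM, DMSO ≤0.5% final) for 96 h. Cells were then fixed with 10% TCA at 4 °C, washed with water, and stained with 0.4% SRB for about 20 min. Excess dye was removed with 1% acetic acid, bound dye was taken up in 10 mM Tris base, and absorbance was read at 570 nm.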

A549 = test: Cytotoxicity against human A549 cells assessed as cell survival after 96 hrs by sulforhodamine B assay; conditions: A549, 96 h; summary of the method: as §1
8505C = test: Cytotoxicity against human 8505C cells assessed as cell survival after 96 hrs by sulforhodamine B assay; summary of the method: as §1
MCF7 = test: Cytotoxicity against human MCF7 cells assessed as cell survival after 96 hrs by sulforhodamine B assay; conditions: MCF7, 96 h; summary of the method: as §1
A2780 [2] = test: Cytotoxicity against human A2780 cells assessed as cell survival after 96 hrs by sulforhodamine B assay; conditions: A2780, 96 h; summary of the method: as §1
HT-29 = test: Cytotoxicity against human HT-29 cells assessed as cell survival after 96 hrs by sulforhodamine B assay; conditions: HT-29, 96 h; summary of the method: as §1
A2780 [3] = test: Induction of apoptosis in human A2780 cells at EC90 after 48 hrs by acridine orange/propidium iodide staining-based fluorescence microscopic analysis
Summary of the method: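 The supernatant cells were pelleted, washed in PBS, resuspended in PBS, mixed with acridine orange/propidium iodide, and examined under a fluorescence microscope, with green-fluorescent cells scored as undergoing controlled death and orange cells as necrotic.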

CC1(C)CC[C@]2(C(=O)NCCN3CCCC3)CC[C@]3(C)C(=CC[C@@H]4[C@@]5(C)CC[C@H](O)[C@@](C)(CO)[C@@H]5CC[C@]43C)[C@@H]2C1
EC50 [1]: 2 µM
EC50 (A549): 1.9 µM
EC50 (8505C): 1.8 µM
EC50 (MCF7): 3.7 µM
EC50 (A2780 [2]): 1.1 µM
EC50 (HT-29): 1.2 µM
Activity (A2780 [3]): Active
